# Experimental data published in ChEMBL document CHEMBL1157893, “The discovery and structure-activity relationships of pyrano[3,4-b]indole based inhibitors of hepatitis C virus NS5B polymerase” (Bioorg Med Chem Lett, 2010).
# Columns and labels:
# [1] = Inhibition of HCV BK NS5B polymerase; design: species or system Hepatitis C virus (isolate BK)
# Hepatitis C virus [2] = experiment: Inhibition of HCV 1b BB7 NS5B Cdelta21 polymerase expressed in Escherichia coli after 120 mins; format: functional, Hepatitis C virus subtype 1b; conditions: BB7, 2 h
# How it was run: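 RdRp assay with 24 nM NS5BdCT21-His in 20 mM HEPES pH 7.5, 5 mM MgCl₂, 1 mM DTT, 0.05 mg/ml BSA and NTPs. Enzyme preincubated with compound (3 nM–30) 15 min at room temperature, then reacted 120 min at room temperature. Radiolabeled RNA collected on filters and counted by scintillation. IC50 from sigmoidal variable-slope dose–response fit, relative to no-compound controls.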
# Hepatitis C virus [3] = experiment: Antiviral activity against HCV 1b BB7 infected in human HuH7 cells after 3 days by ELISA; format: functional, organism-based, Hepacivirus hominis; conditions: genotype 1b BB7, Huh-7, 72 h
# How it was run: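 HCV replicon cells; viral replication measured by ELISA against NS5A.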
# Hepatitis C virus [4] = experiment: Antiviral activity against HCV 1b BB7 infected in human HuH7 cells assessed as total viral RNA level after 3 days by RT-PCR analysis; format: functional, Hepacivirus hominis, genotype 1b BB7, Huh-7
# Hepatitis C virus [5] = experiment: Antiviral activity against HCV 1b BB7 infected in human HuH7 cells assessed as GAPDH RNA level after 3 days by RT-PCR analysis; format: functional, Hepacivirus hominis, genotype 1b BB7, Huh-7
# [6] = Apparent permeability from apical to basolateral side of human Caco-2 cells; format: ADME, cell-based
# [7] = Apparent permeability from basolateral to apical side of human Caco-2 cells; format: ADME, cell-based
# [8] = Ratio of apparent permeability from basolateral to apical side over apical to basolateral side in human Caco-2 cells
# [9] = Cytotoxicity against human HuH7 cells assessed as BrdU incorporation in to cellular DNA by counter assay; format: cell-based, Huh-7
# How it was run: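 General cytotoxicity counter assay run alongside the replicon assay, read out as BrdU incorporation into cellular DNA.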
IC50 [1] [µM],IC50 (Hepatitis C virus [2]) [µM],EC50 (Hepatitis C virus [3]) [µM],SMILES,CC50 [9] [µM],further results
1.9,–,–,O=C(O)CC1(CC2CC2)OCCc2c1[nH]c1c(Cl)ccc(Cl)c21 (stereo unspecified),–,–
1.7,–,–,CC/C=C/C1(CC(=O)O)OCCc2c1[nH]c1c(Cl)ccc(Cl)c21 (stereo unspecified),–,–
7,–,–,CC(C)C1(CC(=O)O)OCCc2c1[nH]c1c(Cl)ccc(Cl)c21 (stereo unspecified),–,–
7.3,–,–,O=C(O)CC1(C2CC2)OCCc2c1[nH]c1c(Cl)ccc(Cl)c21 (stereo unspecified),–,–
0.15,–,–,CCC(C)C1(CC(=O)O)OCCc2c1[nH]c1c(Cl)ccc(Cl)c21 (stereo unspecified),–,–
0.13,0.26,2.2,CC[C@H](C)[C@]1(CC(=O)O)OCCc2c1[nH]c1c(C)ccc(C#N)c21,–,Activity (Hepatitis C virus [4]): 2.1 µM; Activity (Hepatitis C virus [5]): >10 µM
3.3,–,–,O=C(O)CC1(C2CCCC2)OCCc2c1[nH]c1c(Cl)ccc(Cl)c21 (stereo unspecified),–,–
> 30,–,–,O=C(O)CC1(C2CCCCC2)OCCc2c1[nH]c1c(Cl)ccc(Cl)c21 (stereo unspecified),–,–
6.3,–,–,CCC1(CC(=O)O)OCCc2c1[nH]c1c(Cl)ccc(Cl)c21 (stereo unspecified),–,–
0.3,–,–,CC(C#N)C1(CC(=O)O)OCCc2c1[nH]c1c(Cl)ccc(Cl)c21 (stereo unspecified),–,–
0.009,0.002,0.12,CC[C@H](C)[C@]1(CC(=O)O)OCCc2c1[nH]c1c(C)c(OCCn3cccn3)cc(C#N)c21,–,Activity (Hepatitis C virus [4]): 0.02 µM; Activity (Hepatitis C virus [5]): >20 µM
0.012,0.005,0.88,CCC[C@]1(CC(=O)O)OCCc2c1[nH]c1c(C)c(OCCn3cccn3)cc(C#N)c21,–,Activity (Hepatitis C virus [4]): 0.14 µM; Activity (Hepatitis C virus [5]): >90 µM
0.7,–,–,CCC[C@]1(C(=O)O)OCCc2c1[nH]c1c(C)ccc(C#N)c21,–,Activity (Hepatitis C virus [4]): 12 µM; Activity (Hepatitis C virus [5]): >30 µM; Papp A→B [6]: 3.2 ×10⁻⁶ cm/s; Papp B→A [7]: 24.2 ×10⁻⁶ cm/s; efflux ratio [8]: 7.5
0.4,–,–,O=C(O)CC1(CCC(F)(F)F)OCCc2c1[nH]c1c(Cl)ccc(Cl)c21 (stereo unspecified),–,–
26,–,–,CCOCC1(CC(=O)O)OCCc2c1[nH]c1c(Cl)ccc(Cl)c21 (stereo unspecified),–,–
0.4,1.1,29.7,Cc1ccc(C#N)c2c3c([nH]c12)[C@](CC(=O)O)(C1CCC1)OCC3,–,–
0.76,–,–,CCCCC1(CC(=O)O)OCCc2c1[nH]c1c(Cl)ccc(Cl)c21 (stereo unspecified),–,–
0.35,–,–,O=C(O)CC1(C2CCC2)OCCc2c1[nH]c1c(Cl)ccc(Cl)c21 (stereo unspecified),–,–
9.4,–,–,O=C(O)CC1(CC2CCCC2)OCCc2c1[nH]c1c(Cl)ccc(Cl)c21 (stereo unspecified),–,–
> 30,–,–,COCC1(CC(=O)O)OCCc2c1[nH]c1c(Cl)ccc(Cl)c21 (stereo unspecified),–,–
> 24,–,–,COCCC1(CC(=O)O)OCCc2c1[nH]c1c(Cl)ccc(Cl)c21 (stereo unspecified),–,–
7,–,–,CSCC1(CC(=O)O)OCCc2c1[nH]c1c(Cl)ccc(Cl)c21 (stereo unspecified),–,–
27,–,–,CC1(CC(=O)O)OCCc2c1[nH]c1c(Cl)ccc(Cl)c21 (stereo unspecified),–,–

IC50 [1] [µM],IC50 (Hepatitis C virus [2]) [µM],EC50 (Hepatitis C virus [3]) [µM],SMILES,CC50 [9] [µM],further results
0.37,–,–,CCCC1(CC(=O)O)OCCc2c1[nH]c1c(Cl)ccc(Cl)c21 (stereo unspecified),–,–
0.3,0.4,13.1,CCC[C@]1(CC(=O)O)OCCc2c1[nH]c1c(C)ccc(C#N)c21,> 100,Activity (Hepatitis C virus [4]): 4.8 µM; Activity (Hepatitis C virus [5]): >160 µM; Papp A→B [6]: 24 ×10⁻⁶ cm/s; Papp B→A [7]: 2.2 ×10⁻⁶ cm/s; efflux ratio [8]: 0.09
3.2,4.9,–,CCC(C)C1(CC(=O)O)OCCc2c1[nH]c1c(C)ccc(C#N)c21 (racemic),–,–
–,0.72,35,CCC[C@]1([C@H](NC(=O)OCc2ccccc2)C(=O)O)OCCc2c1[nH]c1c(C)ccc(C#N)c21 (racemic),45,–
–,1.7,> 100,CCC[C@]1([C@H](NC(C)=O)C(=O)O)OCCc2c1[nH]c1c(C)ccc(C#N)c21 (racemic),> 100,–
–,5,> 100,CCCCC(=O)N[C@H](C(=O)O)[C@@]1(CCC)OCCc2c1[nH]c1c(C)ccc(C#N)c21 (racemic),> 100,–
–,4.5,> 100,CCC[C@]1([C@H](NC(=O)c2ccccc2)C(=O)O)OCCc2c1[nH]c1c(C)ccc(C#N)c21 (racemic),> 100,–
–,6,> 100,CCC[C@]1([C@H](NS(C)(=O)=O)C(=O)O)OCCc2c1[nH]c1c(C)ccc(C#N)c21 (racemic),> 100,–
–,3.6,> 100,CCCCS(=O)(=O)N[C@H](C(=O)O)[C@@]1(CCC)OCCc2c1[nH]c1c(C)ccc(C#N)c21 (racemic),> 100,–
–,22,> 100,CCCCS(=O)(=O)N[C@@H](C(=O)O)[C@@]1(CCC)OCCc2c1[nH]c1c(C)ccc(C#N)c21 (racemic),> 100,–
–,16,> 100,CCC[C@]1([C@@H](NS(=O)(=O)c2ccccc2)C(=O)O)OCCc2c1[nH]c1c(C)ccc(C#N)c21 (racemic),> 100,–
–,5.6,> 100,CCC[C@]1([C@H](NC(=O)OC)C(=O)O)OCCc2c1[nH]c1c(C)ccc(C#N)c21 (racemic),> 100,–
–,7.2,> 100,CCC[C@]1([C@H](NC(=O)OCC)C(=O)O)OCCc2c1[nH]c1c(C)ccc(C#N)c21 (racemic),> 100,–
–,4,> 100,CCC[C@]1([C@H](NS(=O)(=O)c2ccccc2)C(=O)O)OCCc2c1[nH]c1c(C)ccc(C#N)c21 (racemic),> 100,–
–,17,> 100,CCC[C@]1([C@@H](NC(C)=O)C(=O)O)OCCc2c1[nH]c1c(C)ccc(C#N)c21 (racemic),> 100,–
–,> 30,> 100,CCCCC(=O)N[C@@H](C(=O)O)[C@@]1(CCC)OCCc2c1[nH]c1c(C)ccc(C#N)c21 (racemic),> 100,–
–,> 30,> 100,CCC[C@]1([C@@H](NC(=O)c2ccccc2)C(=O)O)OCCc2c1[nH]c1c(C)ccc(C#N)c21 (racemic),> 100,–
–,13,> 100,CCC[C@]1([C@@H](NS(C)(=O)=O)C(=O)O)OCCc2c1[nH]c1c(C)ccc(C#N)c21 (racemic),> 100,–
–,5.9,> 100,C=CCOC(=O)N[C@H](C(=O)O)[C@@]1(CCC)OCCc2c1[nH]c1c(C)ccc(C#N)c21 (racemic),> 100,–
–,11,> 100,CCC[C@]1([C@H](NC(=O)OC(C)C)C(=O)O)OCCc2c1[nH]c1c(C)ccc(C#N)c21 (racemic),> 100,–
–,9.5,> 100,CCC[C@]1([C@H](NC(=O)OCC(C)C)C(=O)O)OCCc2c1[nH]c1c(C)ccc(C#N)c21 (racemic),> 100,–
–,18,> 100,CCC[C@]1([C@H](NC(=O)OC(C)(C)C)C(=O)O)OCCc2c1[nH]c1c(C)ccc(C#N)c21 (racemic),> 100,–
